Reference: publication PMC4804314 (Pharmacology Research & Perspectives, 2016)

What was measured:
[1] = Distribution of radioactivity in pigmented mice; type: in vivo; conditions: eyes and skin
[2] = Metabolite profiling of monkey plasma, urine and feces by radio-HPLC; type: in vivo, Cynomolgus monkey (Macaca fascicularis); conditions: Cynomolgus monkey, i.v.
Procedure, shortened: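 Monkey samples after i.v. [14C]-test compound, 2.0 mg/kg. Plasma at 0.1–8 h was extracted twice with ethanol and centrifuged, and extracts went to LSC and radio-HPLC. Precipitates were combusted for total radioactivity. Urine (0–8 h, 8–24 h, then 24-h intervals to 120 h) was evaporated and reconstituted in mobile phase. Feces were processed as for mouse. Isocratic acetonitrile/ammonium acetate pH 4 on RP8e, UV 230 nm with radiodetection.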

[3] = tested on: sandwich‐cultured mouse (NMRI) hepatocytes; assay: Hepatobiliary disposition in sandwich-cultured mouse hepatocytes; type: in vitro ADME; conditions: for BEI / CLbiliary / Intracellular concentration / Cellular accumulation Avg. / Total accumulation Avg.: 20 min; for Cellular accumulation Avg. / Total accumulation Avg.: mean ± SD of triplicate wells
[4] = Excretion of total radioactivity in mouse; type: in vivo, mouse (NMRI)
Procedure, shortened: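 Male and female NMRI mice got an i.v. bolus of [14C]-test compound, 2.5 mg/kg. Urine and feces were collected 0–8 h, 8–24 h, then every 24 h to 120 h. Urine from timed pooled samples (n = 3) was counted by LSC. Feces were homogenized in water with carboxymethylcellulose, and 1 g aliquots were dried at 60°C/12 h and combusted. Minced carcasses (0.5 g aliquots) and tail segments were combusted for residual radioactivity.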

[5] = Plasma pharmacokinetics in mouse after i.v. bolus; type: in vivo, mouse (NMRI); conditions: for level at 0.1 h / level at 0.25 h / level at 2 h: NMRI, plasma
Procedure, shortened: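 Male and female NMRI mice, i.v. bolus of [14C]-test compound, 2.5 mg/kg (4.2 μmol/kg). Blood was taken by exsanguination under anesthesia (n = 3/time point) and spun 2 min at 10,000g. Plasma was counted by LSC from predose to 72 h. A separate unlabeled-dose study gave plasma from predose to 8 h for parent by validated LC/MS/MS. Noncompartmental analysis was used, with clearance related to hepatic blood flow.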

[6] = Plasma pharmacokinetics in Cynomolgus monkey after i.v. bolus; type: in vivo, Cynomolgus monkey (Macaca fascicularis)
Procedure, shortened: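 Female Cynomolgus monkeys (n = 3), single i.v. bolus of [14C]-test compound. Plasma was sampled predose and at 0.1, 0.5, 1.0, 2, 4, 8, 24 and 48 h. Total radioactivity was read by LSC and parent compound by LC/MS/MS. PK parameters came from noncompartmental analysis as in mouse.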

[7] = tested on: sandwich‐cultured human hepatocytes; assay: Hepatobiliary disposition in sandwich-cultured human hepatocytes; type: in vitro ADME
Procedure, shortened: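 Sandwich-cultured human hepatocytes from three donor liver preparations, cultured 6 days. [14C]-test compound was applied at 10 and 250 μmol/L, with [3H]-taurocholate as transporter-function control and LDH release as cytotoxicity check. Radioactivity was read by LSC. Accumulation is mean ± SD of triplicate wells. BEI, CLbiliary, intracellular concentration and Cic/Cec were derived.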

[8] = Metabolite profiling of mouse plasma, urine and feces by radio-HPLC; type: in vivo, mouse (NMRI); conditions: for dose excreted: NMRI, mouse
Procedure, shortened: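 Mouse samples after i.v. [14C]-test compound, 2.5 mg/kg. Plasma at 0.1 and 0.25 h was extracted twice with ethanol. Fecal precipitates were sonicated with ethanol at 40°C/2 h, and unextracted residue was combusted. Extracts ran on isocratic radio-HPLC: acetonitrile/0.05 mol/L ammonium acetate pH 4 (19/80, v/v), RP8e column, 1 mL/min, UV 230 nm plus radiodetector. Excreted radioactivity was given as % dose.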

[9] = cynomolgus monkey, in vivo, iv, 2 mg/kg
[10] = female, cynomolgus monkey, plasma, iv, 2 mg/kg
[11] = 10 μM, donor 1, 20 min, mean ± SD of triplicate wells
[12] = 10 μM, donor 2, 20 min, mean ± SD of triplicate wells
[13] = 10 μM, donor 3, 20 min, mean ± SD of triplicate wells
[14] = 10 μM, mean ± standard error of 3 donors, 20 min
[15] = 250 μM, donor 1, 20 min, mean ± SD of triplicate wells
[16] = 250 μM, donor 2, 20 min, mean ± SD of triplicate wells
[17] = 250 μM, donor 3, 20 min, mean ± SD of triplicate wells
[18] = 250 μM, mean ± standard error of 3 donors, 20 min

With `CC(C)[C@H]1C(=O)N[C@@H](CCCN=C(N)N)C(=O)NCC(=O)N[C@@H](CC(=O)O)C(=O)N[C@H](Cc2ccccc2)C(=O)N1C` [cilengitide, cyclo‐(Asp‐D‐Phe‐N‐MeVal‐Arg‐Gly)] the melanin binding [1] was “no relevant melanin binding”, the “unchanged drug in plasma, share of total drug‐related material” value [2] was over 85% and the uptake into hepatocytes [3] was “fairly robust”. The BEI ([3]; 10 μmol/L) was 29.3%, the CLbiliary ([3]; 10 μmol/L) was 0.701 mL/min/kg and the Intracellular concentration ([3]; 10 μmol/L) was 4.13 µM. For the same compound, the “Cellular accumulation Avg.” value ([3]; 10 μmol/L) was 33.3 ± 1.4 pmol/mg, the “Total accumulation Avg.” value ([3]; 10 μmol/L) was 47.1 ± 1.7 pmol/mg and the BEI ([3]; 250 μmol/L) was 43.3%. For the same compound, the CLbiliary ([3]; 250 μmol/L) was 2.74 mL/min/kg, the Intracellular concentration ([3]; 250 μmol/L) was 219 µM and the “Cellular accumulation Avg.” value ([3]; 250 μmol/L) was 1768 ± 14 pmol/mg. For the same compound, the “Total accumulation Avg.” value ([3]; 250 μmol/L) was 3115 ± 32 pmol/mg, the “biliary efflux (BEI)” value ([3]; 10 and 250 μmol/L) was 30–40% and the “intracellular concentration (Cic)” value ([3]; exposure 10 μmol/L) was 4.13 µmol/L. The “intracellular concentration (Cic)” value ([3]; exposure 250 μmol/L) was 219 µmol/L, the “extent of renal excretion” value [4] was 10% and the “clearance as share of hepatic blood flow (hbf)” value ([5]; female mice) was 60%. For the same compound, the level at 0.1 h ([5]; female, mouse, iv, 2.5 mg/kg) was 2490 ng/mL, the level at 0.25 h ([5]; female, mouse, iv, 2.5 mg/kg) was 448 ng/mL and the level at 2 h ([5]; female, mouse, iv, 2.5 mg/kg) was 6.3 ng/mL. The “clearance as share of hepatic blood flow (hbf)” value ([5]; male mice) was 105%, the level at 0.1 h ([5]; male, mouse, iv, 2.5 mg/kg) was 1240 ng/mL and the level at 0.25 h ([5]; male, mouse, iv, 2.5 mg/kg) was 439 ng/mL. The level at 2 h ([5]; male, mouse, iv, 2.5 mg/kg) was 8 ng/mL, the clearance ([5]; mouse, in vivo, Plasma CL, value used for allometry) was 63.5 mL/min/kg and the Vd ([5]; mouse, in vivo, Vdss, range over both species (mouse and monkey)) was 0.32 to 1.6 L/kg. It also gave an AUC ([5]; mouse, in vivo, iv, 2.5 mg/kg, AUC0‐∞ of parent drug, male mice, 2.5 mg/kg i.v.) of 440 ng·h/mL, a Vd ([5]; mouse, in vivo, iv, 2.5 mg/kg, apparent Vdss, female mice, 2.5 mg/kg i.v.) of 0.56 L/kg and a Vd ([5]; mouse, in vivo, iv, 2.5 mg/kg, apparent Vdss, male mice, 2.5 mg/kg i.v.) of 1.6 L/kg. It also gave a clearance ([5]; mouse, in vivo, iv, 2.5 mg/kg, plasma clearance, female mice, 2.5 mg/kg i.v.) of 53.3 mL/min/kg, a clearance ([5]; mouse, in vivo, iv, 2.5 mg/kg, plasma clearance, male mice, 2.5 mg/kg i.v.) of 94.7 mL/min/kg and a half-life ([5]; mouse, in vivo, t1/2, mouse, value used for allometry) of 0.34 h. For the same compound, the half-life ([6]; cynomolgus monkey, in vivo) was 1.25 h, the clearance ([6]; cynomolgus monkey, in vivo, Plasma CL, monkey, value used for allometry) was 4.83 mL/min/kg and the AUC [6, 9] was 6460 ng·h/mL. The Vd [6, 9] was 0.35 L/kg, the half-life [6, 9] was 1.1 h and the level at 0.1 h [6, 10] was 7020 ng/mL. The level at 0.5 h [6, 10] was 3400 ng/mL, the level at 8 h [6, 10] was 24.6 ng/mL and the “clearance as share of hbf” value ([6]; monkey) was 12%. For the same compound, the “biliary efflux (as determined by BEI and CLbil)” value [7] was “negligible”, the BEI ([7]; 10 μM, donor 1, 20 min) was 2.42% and the CLbiliary ([7]; 10 μM, donor 1, 20 min) was 0.005 mL/min/kg. The Intracellular concentration ([7]; 10 μM, donor 1, 20 min) was 1.70 µM, the “Cellular accumulation Avg.” value [7, 11] was 13.7 ± 1.8 pmol/mg and the “Total accumulation Avg.” value [7, 11] was 14.0 ± 1.5 pmol/mg. For the same compound, the BEI ([7]; 10 μM, donor 2, 20 min) was 2.30%, the CLbiliary ([7]; 10 μM, donor 2, 20 min) was 0.004 mL/min/kg and the Intracellular concentration ([7]; 10 μM, donor 2, 20 min) was 0.52 µM. For the same compound, the “Cellular accumulation Avg.” value [7, 12] was 4.17 ± 0.33 pmol/mg, the “Total accumulation Avg.” value [7, 12] was 4.27 ± 0.46 pmol/mg and the BEI ([7]; 10 μM, donor 3, 20 min) was 16.6%. For the same compound, the CLbiliary ([7]; 10 μM, donor 3, 20 min) was 0.013 mL/min/kg, the Intracellular concentration ([7]; 10 μM, donor 3, 20 min) was 0.56 µM and the “Cellular accumulation Avg.” value [7, 13] was 4.53 ± 0.38 pmol/mg. For the same compound, the “Total accumulation Avg.” value [7, 13] was 5.44 ± 3.31 pmol/mg, the BEI [7, 14] was 7.12 ± 4.76% and the CLbiliary [7, 14] was 0.007 ± 0.003 mL/min/kg. The “Cellular accumulation Avg.” value [7, 14] was 7.47 ± 3.12 pmol/mg, the Intracellular concentration [7, 14] was 0.926 ± 0.386 µM and the “Total accumulation Avg.” value [7, 14] was 7.90 ± 3.07 pmol/mg. The BEI ([7]; 250 μM, donor 1, 20 min) was 20.4%, the CLbiliary ([7]; 250 μM, donor 1, 20 min) was 0.028 mL/min/kg and the Intracellular concentration ([7]; 250 μM, donor 1, 20 min) was 22.7 µM. For the same compound, the “Cellular accumulation Avg.” value [7, 15] was 183 ± 27 pmol/mg, the “Total accumulation Avg.” value [7, 15] was 230 ± 28 pmol/mg and the BEI ([7]; 250 μM, donor 2, 20 min) was 8.75%. For the same compound, the CLbiliary ([7]; 250 μM, donor 2, 20 min) was 0.005 mL/min/kg, the Intracellular concentration ([7]; 250 μM, donor 2, 20 min) was 10.4 µM and the “Cellular accumulation Avg.” value [7, 16] was 84.0 ± 12.1 pmol/mg. For the same compound, the “Total accumulation Avg.” value [7, 16] was 92.1 ± 5.7 pmol/mg, the BEI ([7]; 250 μM, donor 3, 20 min) was 15.6% and the CLbiliary ([7]; 250 μM, donor 3, 20 min) was 0.013 mL/min/kg. For the same compound, the Intracellular concentration ([7]; 250 μM, donor 3, 20 min) was 15.2 µM, the “Cellular accumulation Avg.” value [7, 17] was 122 ± 14 pmol/mg and the “Total accumulation Avg.” value [7, 17] was 145 ± 5.9 pmol/mg. The BEI [7, 18] was 14.9 ± 3.4%, the CLbiliary [7, 18] was 0.015 ± 0.007 mL/min/kg and the “Cellular accumulation Avg.” value [7, 18] was 130 ± 29 pmol/mg. The Intracellular concentration [7, 18] was 16.1 ± 3.6 µM, the “Total accumulation Avg.” value [7, 18] was 156 ± 3 pmol/mg and the “biotransformation by HPLC analysis of supernatant and cell lysate” value ([7]; 250 μmol/L, 6 and 24 h) was “no indication for biotransformation”. For the same compound, the Intracellular concentration ([7]; exposure at 10 μmol/L) was 0.926 ± 0.386 µM, the Intracellular concentration ([7]; exposure at 250 μmol/L) was 16.1 ± 3.6 µM and the dose excreted ([8]; female, feces) was 66.2%. For the same compound, the dose excreted ([8]; female, feces, iv, 2.5 mg/kg) was 66%, the dose excreted ([8]; female, urine, iv, 2.5 mg/kg) was 28% and the “unchanged drug in feces (fecal/biliary secretion)” value ([8]; male mice) was 87.2 % of the administered dose. The dose excreted ([8]; male, feces, iv, 2.5 mg/kg) was 87% and the dose excreted ([8]; male, urine, iv, 2.5 mg/kg) was 7%.
